# KCNK9 inh: inhibitors of human KCNK9 two-pore domain potassium channel; Q9NPC2; HEK293 KCNK9, FluxOR thallium flux fluorescence; stronger effect = lower value; B-score at 10 µM; 1.2% of 310,000 active; AID 488922;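 active = ratio B-score over 3 SD below the library mean, with starting fluorescence within 5 SD of its mean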;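 also: negative B-score means less thallium flux so channel inhibition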
# KCNQ1 inh: blocks the human KCNQ1 potassium channel | P51787 | CHO-K1 KCNQ1, FluxOR thallium flux fluorescence; stronger effect = higher value | B-score at 10 µM | 1.3% of 310,000 active | AID 2642;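 active = compounds whose thallium flux B-score, printed positive for inhibition, exceeds three library SD while starting fluorescence stays within three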;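 also: channel opened by potassium depolarization with thallium stimulus after 20 min compound exposure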
# KCNK3 block: human KCNK3 channel inhibition, primary screen. AID 602410. CHO-KCNK3 thallium flux, FluxOR fluorescence; stronger effect = lower value. B-score at 10 µM. O14649. 0.84% of 340,000 active;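 active = B-score under library mean minus 4 SD, starting fluorescence ratio at most library mean plus 5 SD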;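 also: more negative B-score means stronger inhibition of thallium flux through KCNK3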
# KCNQ1 act: potentiators or activators of human KCNQ1 potassium channel. P51787. B-score at 10 µM. CHO-K1 KCNQ1, thallium flux FluxOR fluorescence; stronger effect = higher value. 0.35% of 310,000 active;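 active = fluorescence ratio B-score, a plate-corrected score, at least three library SD, with initial intensity B-score within 5 SD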
#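 Material: CHO-K1 cells stably expressing KCNQ1. Medium: assay buffer for compound exposure, DMSO matched across wells. Reagent: K+/Tl+ depolarizing stimulus. Compound dosing: single-concentration screen. Times: 37 °C overnight plating, 90-min dark dye load, 20-min compound pretreatment. Technique: FluxOR Tl+ flux fluorescence.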
# Kir21 inh: inhibitors of mouse Kir2.1 inward-rectifier potassium channel | HEK293-Kir2.1, FluxOR thallium flux fluorescence; stronger effect = lower value | B-score at 10 µM | 0.85% of 310,000 active | AID 1672;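 active = fluorescence ratio B-score at or below minus 3 SD of library scores, with starting-brightness B-score within 2 SD, cut at about -4.2 in these data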;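 also: channel flux triggered by added potassium and thallium sulfate stimulus; B-score of peak minus minimum fluorescence over baseline after thallium stimulus; more negative B-score means stronger Kir2.1 block with less thallium influx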
# Target sequence (P35561 whole entry, looked up): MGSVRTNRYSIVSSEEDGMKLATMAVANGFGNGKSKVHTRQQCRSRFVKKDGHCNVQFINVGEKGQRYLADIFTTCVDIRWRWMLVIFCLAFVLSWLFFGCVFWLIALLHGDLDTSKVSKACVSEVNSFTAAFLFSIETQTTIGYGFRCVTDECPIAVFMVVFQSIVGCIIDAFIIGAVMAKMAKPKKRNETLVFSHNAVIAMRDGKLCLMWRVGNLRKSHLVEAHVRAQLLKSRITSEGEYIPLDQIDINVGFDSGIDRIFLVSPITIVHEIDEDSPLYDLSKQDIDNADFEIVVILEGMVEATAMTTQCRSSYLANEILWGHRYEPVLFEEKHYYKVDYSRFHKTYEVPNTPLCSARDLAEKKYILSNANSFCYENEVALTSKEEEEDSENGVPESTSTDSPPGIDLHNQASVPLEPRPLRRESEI
# hERG protect: shields human hERG channel from block by proarrhythmic agents. 0.51% of 310,000 active. AID 1511. Q12809. activation (rescue from dofetilide block), less the hit threshold, % at 10 µM. CHO-hERG, FluxOR thallium flux, dofetilide IC70 present;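 active = activation above the mean of controls blocked by dofetilide plus 5 SD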;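 also: thallium influx through hERG after potassium depolarization seen as dye fluorescence rise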
# Numbers without * were called inactive; i = inactive; x = not tested or not shown. Rows were chosen to be rich in hits. Some 3.7% of all compounds tested hit in one or more screens of this group.
SMILES,KCNK9 inh,KCNQ1 inh,KCNK3 block,KCNQ1 act,Kir21 inh,hERG protect
Cc1ccc2nc(NC(=S)NC(=O)c3cccs3)sc2c1,i,i,i,17*,-1.32,10.2*
COc1ccc(CC(=O)OCC(=O)N2CCCc3ccccc32)cc1OC,i,i,i,i,1.26,-9.5
CCOc1ccc2nc(N(CCN(C)C)C(=O)c3cc4ccccc4cc3OC)sc2c1,i,i,i,i,2.39,-18.5
COc1ccccc1N1CCN(C(=O)C(=O)c2cn(CC(=O)N3CCOCC3)c3ccccc23)CC1,i,i,i,i,-0.03,-9.3
COc1ccc(C(=O)/C=C/C(=O)N(CC(=O)NC2CCCCC2)Cc2ccc(F)cc2)c(O)c1,i,i,i,i,-0.74,-33.7
O=C(COC(=O)c1ccco1)Nc1nc2ccccc2s1,i,i,i,i,0.03,7.3*
Cc1ccc(CNc2ncc(-c3ccc4c(c3)OCO4)n2C)cc1,i,i,i,i,-10*,-27.8
CC1CC(C)C[N+](=C2C=C(N3CCCC3)CC(C)(C)C2)C1 (centres undefined),i,8*,i,i,-5.82*,-17.1
CC1(C)C(C(=O)OCC(Cl)(Cl)Cl)N2C(=O)C(NC(=O)Cc3ccccc3)C2S1=O (centres undefined),i,i,i,i,-0.02,-0.1
Fc1ccc(-n2cc(-c3ccccc3)c3c(NN4CCOCC4)ncnc32)cc1,i,i,i,i,0.45,-17.3
Cc1cc(Nc2ccc(Cl)cc2)nc(NCc2ccccc2)n1,i,i,i,i,-6.99*,-18.1
CCOCC(=O)OCC(=O)Nc1cc(OC)c([N+](=O)[O-])cc1C,i,i,i,i,0.22,4.9*
CN(C(=S)NC(=O)c1ccccc1Br)C1CCCCC1,i,i,i,13*,0.87,2.0
CC(=O)Nc1ccc(S(=O)(=O)N2CCN(c3ccc([N+](=O)[O-])cc3)CC2)cc1,i,i,i,i,-0.69,-1.1
C(=C\c1ccccc1)/CSc1nnc(-c2ccncc2)n1Cc1ccco1,i,i,i,i,-5.13*,-8.2
CC1CCN(CCOCCOc2ccc(Cl)cc2Br)CC1,i,6*,i,i,-2.82,-9.0
COc1ncnc2c1ncn2CC1COC(C)(C)O1 (centres undefined),i,i,i,i,1.86,-9.3
CCN1C(=O)[C@H]2[C@@H](c3ccc(-c4ccc(F)cc4)c(OC)c3)N[C@@](CC(C)C)(C(=O)OC)[C@H]2C1=O,-11.8*,i,x,i,-0.09,-14.0
Cc1cc(S(=O)(=O)Nc2ccc3cn[nH]c3c2)c(C)cc1Cl,i,i,i,i,-5.19*,-15.3
Cc1ccc(S(=O)(=O)NCCC(=O)NCCc2ccc(S(N)(=O)=O)cc2)cc1C,x,x,i,x,x,x
O=C(O/N=C\c1ccc(N2CCCCC2)c([N+](=O)[O-])c1)c1ccc(Cl)cc1Cl,i,i,i,i,0.33,-8.3
O=C(c1ccco1)N1CCCC(c2nc3c(nnn3Cc3ccc(F)cc3)c(=O)[nH]2)C1 (centres undefined),i,i,i,i,2.07,-2.8
COCCNc1nc(-c2ccc(OC)cc2)c(-c2ccc(OC)cc2)s1,i,i,i,i,-2.7,-11.7
CCOC(=O)CN1C(c2ccccc2O)Nc2ccc(Br)cc2C1c1ccccc1 (centres undefined),-7.38*,i,i,i,0.05,-6.8
CC[C@H](C)/C=C/C1=CC2=C(Cl)C(=O)[C@@]3(C)OC(=O)C(C(=O)[C@H](C)[C@@H](C)O)=C3C2=CO1,i,6*,i,i,-0.61,-29.9
SMILES,KCNK9 inh,KCNQ1 inh,KCNK3 block,KCNQ1 act,Kir21 inh,hERG protect
O=[N+]([O-])c1ccc2nc(-c3ccc(Cl)cc3)[nH]c2c1,i,6*,i,i,-1.37,-8.1
CCC1C/C(=C\c2cc(OC)c(OC)cc2OC)C(=O)/C(=C/c2cc(OC)c(OC)cc2OC)C1 (centres undefined),i,7*,-10.8*,i,0.4,-8.9
CN(C(=O)CN1C(=O)c2ccccc2S1(=O)=O)C1CCCCC1,x,x,i,x,x,x
CSC1=C(C#N)C(c2ccccc2Cl)C2=C(N1)c1ccccc1C2=O (centres undefined),i,i,i,i,-1.58,-18.5
O=C(CCc1c[nH]c2ccccc12)NCCc1ccc(Cl)cc1,i,i,i,i,-1.56,-5.4
CCOC(=O)c1sc(NC(=S)NC(=O)c2ccco2)nc1C,i,i,i,9*,1.34,8.9*

# Screening results (PubChem BioAssay)
